Measurements gathered from unrelated publications.
Compare with care: the assays were run in different laboratories.

Cn1cc2c3c1C(=O)C(N)=CC3=[N+](C)CC2 — CC50 (HepG2; cell growth or viability, MTT; 72 h): 1000 nM
NCCNC(=O)O[C@H]1CCC[C@@]2(C1)OOC1(O2)C2CC3CC(C2)CC1C3 (stereo partly drawn) — MRT(0-inf) (male CD-1 mouse, plasma; intravenous, 3 mg/kg): 35.2 min
COCC1=N[C@@]2(O)[C@H](C(=O)N(C)OC)[C@@H](c3ccccc3)[C@]3(c4ccc(OC)cc4)Oc4cc(OC)cc(OC)c4[C@]23N1 — half-life (metabolic stability; human, liver microsomes; 1 µM, pH 7.4): 24.8 min
CC(C)(N)CNC(=O)O[C@H]1CCC[C@@]2(C1)OOC1(O2)C2CC3CC(C2)CC1C3 (stereo partly drawn) — MRT(0-inf) (male CD-1 mouse, plasma; intravenous, 3 mg/kg): 32.5 min
Cn1cc2c3c1C(=O)C(N)=CC3=NCC2 — CC50 (HepG2; cell growth or viability, MTT; 72 h): 2000 nM
CNC(C)Cc1ccc2n[se]nc2c1 (stereo not drawn) — half-life (metabolic stability; human, liver microsomes; 0.5 µM): > 150 min
COc1ccc([C@@]23Oc4cc(OC)cc(OC)c4[C@@]24NC(C)=N[C@@]4(O)[C@H](C(=O)N(C)OC)[C@H]3c2ccccc2)cc1 — half-life (metabolic stability; human, liver microsomes): 120 min
CN1CCN(S(=O)(=O)c2cc([N+](=O)[O-])ccc2N(CCOS(C)(=O)=O)CCOS(C)(=O)=O)CC1 — MRT(0-inf) (female SCID mouse, plasma; intraperitoneal, 25 mg/kg): 25.2 min
CNC(C)Cc1ccc2c(c1)OCO2 (stereo not drawn) — half-life (metabolic stability; human, liver microsomes; 0.5 µM): > 150 min
